Data reported in PMC8453750 (Clinical Pharmacology in Drug Development, 2021).

Experiments:
[1] = test system: CYP2D6; settings: recombinant human CYPs; cited from earlier work
[2] = Part 2 safety: treatment-emergent adverse events, labs, vital signs, ECG; type: in vivo, human
Outline: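 Part 2 had 12 healthy adults. They received a single fasted oral 160 mg dose of the test compound, then rifampin 600 mg once daily, with a 7-day lead-in before coadministration and 6 days of continued dosing afterwards. TEAEs were recorded through 30 days after the last test-compound dose, coded with MedDRA v22.0 and graded by NCI CTCAE v5. Vital signs, hematology/chemistry/urinalysis and 12-lead ECG were also assessed. All were summarised descriptively.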

[3] = test system: CYP2C19; settings: recombinant human CYPs; cited from earlier work
[4] = Part 1: mobocertinib-itraconazole DDI study, plasma PK; type: in vivo, human; settings: for AUC(0-inf) / Cmax / half-life: human, plasma, oral; for AUC(0-inf): AUC0-∞; for half-life: t½; for AUC0-∞, Geometric LS Mean Ratio (90%CI) (Test/Reference) / Cmax, Geometric LS Mean Ratio (90%CI) (Test/Reference): mobocertinib 20 mg + itraconazole vs mobocertinib alone
Outline: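 Nonsmoking adults aged 18–55 (n = 12) took a single oral capsule dose of 20 mg fasted, with a meal at least 4 h postdose. This was repeated with itraconazole solution 200 mg once daily on an empty stomach over 14 days, after a 4-day lead-in. Plasma was sampled predose to 168 h, adding 192 and 240 h with itraconazole. Parent and two metabolites were measured by LC-MS/MS (LLOQ 0.100 ng/mL). Analysis was noncompartmental, with ln-transformed geometric LSM ratios and 90% CI.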

[5] = Part 2: mobocertinib-rifampin DDI study, plasma PK; type: in vivo, human
[6] = test system: CYP2B6; settings: recombinant human CYPs; cited from earlier work
[7] = test system: CYP2C8; settings: recombinant human CYPs; cited from earlier work
[8] = test system: CYP1A2; settings: recombinant human CYPs; cited from earlier work
[9] = preclinical data; ref data on file; Millennium Pharmaceuticals, Inc.; cited from earlier work
[10] = test system: CYP3A4/5; settings: recombinant human CYPs; cited from earlier work
[11] = cited from earlier work
[12] = cited from earlier work; remark: listed apart in the source
[13] = test system: CYP2C9; settings: recombinant human CYPs; cited from earlier work
[14] = Part 1 safety: treatment-emergent adverse events, labs, vital signs, ECG; type: in vivo, human
Outline: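 Part 1 had 12 healthy adults. They received a single fasted oral 20 mg dose of the test compound, then itraconazole oral solution 200 mg once daily for 14 days, with the test compound coadministered. TEAEs were recorded through 30 days after the last test-compound dose, coded with MedDRA v22.0 and graded by NCI CTCAE v5. Vital signs, hematology/chemistry/urinalysis and 12-lead ECG were also assessed. All were summarised descriptively.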

[15] = Mobocertinib 160 mg + Rifampin, part 2
[16] = Mobocertinib 160 mg Alone, part 2
[17] = 20 mg, Arithmetic Means (SD), mobocertinib 20 mg alone (reference), footnote a: mean (%CV)
[18] = 20 mg, Geometric Means (%CV), mobocertinib 20 mg alone (reference)
[19] = Arithmetic Means (SD), mobocertinib 20 mg + itraconazole 200 mg once daily (test), footnote a: mean (%CV)
[20] = Geometric Means (%CV), mobocertinib 20 mg + itraconazole 200 mg once daily (test)
[21] = itraconazole and mobocertinib 20 mg vs mobocertinib alone
[22] = itraconazole plus mobocertinib 20 mg vs mobocertinib alone
[23] = mobocertinib 160 mg + rifampin vs mobocertinib alone
[24] = rifampin plus mobocertinib 160 mg
[25] = Mobocertinib 20 mg + Itraconazole, part 1
[26] = Mobocertinib 20 mg Alone, part 1

What does the source list for C=CC(=O)Nc1cc(Nc2ncc(C(=O)OC(C)C)c(-c3cn(C)c4ccccc34)n2)c(OC)cc1N(C)CCN(C)C [Mobocertinib]?
Percent contribution of enzyme to metabolism [1]: < 2%; TEAE: Back pain [2, 15]: 1 (8) n (%); TEAE: Chest discomfort [2, 15]: 2 (17) n (%); TEAE: Diarrhea [2, 15]: 3 (25) n (%); TEAE: Dry skin [2, 15]: 0 n (%); TEAE: Dry throat [2, 15]: 0 n (%); TEAE: Headache [2, 15]: 2 (17) n (%); TEAE: Nausea [2, 15]: 2 (17) n (%); TEAE: Oropharyngeal pain [2, 15]: 2 (17) n (%); TEAE: Pruritus [2, 15]: 2 (17) n (%); TEAE: Pruritus generalized [2, 15]: 0 n (%); TEAE: Rash [2, 15]: 2 (17) n (%); Volunteers with TEAEs [2, 15]: 10 (83) n (%); Volunteers without TEAEs [2, 15]: 2 (17) n (%); TEAE: Back pain [2, 16]: 1 (8) n (%); TEAE: Chest discomfort [2, 16]: 0 n (%); TEAE: Diarrhea [2, 16]: 2 (17) n (%); TEAE: Dry skin [2, 16]: 3 (25) n (%); TEAE: Dry throat [2, 16]: 2 (17) n (%); TEAE: Headache [2, 16]: 1 (8) n (%); TEAE: Nausea [2, 16]: 1 (8) n (%); TEAE: Oropharyngeal pain [2, 16]: 0 n (%); TEAE: Pruritus [2, 16]: 0 n (%); TEAE: Pruritus generalized [2, 16]: 2 (17) n (%); TEAE: Rash [2, 16]: 0 n (%); Volunteers with TEAEs [2, 16]: 9 (75) n (%); Volunteers without TEAEs [2, 16]: 3 (25) n (%); TEAE: Back pain ([2]; Part 2 Overall): 2 (17) n (%); TEAE: Chest discomfort ([2]; Part 2 Overall): 2 (17) n (%); TEAE: Diarrhea ([2]; Part 2 Overall): 4 (33) n (%); TEAE: Dry skin ([2]; Part 2 Overall): 3 (25) n (%); TEAE: Dry throat ([2]; Part 2 Overall): 2 (17) n (%); TEAE: Headache ([2]; Part 2 Overall): 3 (25) n (%); TEAE: Nausea ([2]; Part 2 Overall): 3 (25) n (%); TEAE: Oropharyngeal pain ([2]; Part 2 Overall): 2 (17) n (%); TEAE: Pruritus ([2]; Part 2 Overall): 2 (17) n (%); TEAE: Pruritus generalized ([2]; Part 2 Overall): 2 (17) n (%); TEAE: Rash ([2]; Part 2 Overall): 2 (17) n (%); Volunteers with TEAEs ([2]; Part 2 Overall): 11 (92) n (%); Volunteers without TEAEs ([2]; Part 2 Overall): 1 (8) n (%); Changes in laboratory parameters, vital signs, or ECGs ([2]; part 2): no apparent or consistent treatment‐related changes; Deaths, serious TEAEs, discontinuations ([2]; part 2): No deaths, serious TEAEs, or discontinuations; Tolerability ([2]; single oral dose 160 mg with rifampin, healthy volunteers): generally well tolerated; Percent contribution of enzyme to metabolism [3]: < 2%; AUC(0-inf) [4, 17]: 113 ng·h/mL; AUC(0-inf) [4, 18]: 106 ng·h/mL; Cmax [4, 17]: 5.78 ng/mL; Cmax [4, 18]: 5.52 ng/mL; half-life [4, 17]: 21.5 h; half-life [4, 18]: 21.2 h; AUC(0-inf) [4, 19]: 907 ng·h/mL; AUC(0-inf) [4, 20]: 892 ng·h/mL; Cmax [4, 19]: 21.5 ng/mL; Cmax [4, 20]: 21.1 ng/mL; half-life [4, 19]: 54.7 h; half-life [4, 20]: 53.9 h; Increase in plasma AUC0-∞ [4, 21]: 743%; Increase in plasma Cmax [4, 21]: ≈ 283%; Increase in geometric mean t½ [4, 22]: 154%; Median tmax reached later [4, 22]: 2 h; AUC0-∞, Geometric LS Mean Ratio (90%CI) (Test/Reference) [4]: 8.43 (7.02‐10.12); Cmax, Geometric LS Mean Ratio (90%CI) (Test/Reference) [4]: 3.83 (3.25‐4.50); AUC0-∞, Geometric LS Mean Ratio (90%CI) (Test/Reference) ([4]; listed as mobocertinib): 8.43; Cmax, Geometric LS Mean Ratio (90%CI) (Test/Reference) ([4]; listed as mobocertinib): 3.83; AUC0-∞, Geometric LS Mean Ratio (90%CI) (Test/Reference) [5, 23]: 0.04 (0.03‐0.05); Cmax, Geometric LS Mean Ratio (90%CI) (Test/Reference) [5, 23]: 0.05 (0.04‐0.07); AUC0-∞, Geometric LS Mean Ratio (90%CI) (Test/Reference) ([5]; mobocertinib 160 mg + rifampin vs mobocertinib alone, listed as mobocertinib): 0.04; Plasma AUC0-∞ as % of value following mobocertinib alone [5, 24]: ~4%; Plasma Cmax as % of value following mobocertinib alone [5, 24]: approximately 5%; Reduction in geometric mean t½ ([5]; rifampin plus mobocertinib 160 mg vs mobocertinib alone): 29%; Percent contribution of enzyme to metabolism [6]: < 2%; Percent contribution of enzyme to metabolism [7]: < 2%; Percent contribution of enzyme to metabolism [8]: < 2%; Mutagenicity / genotoxicity [9]: neither mutagenic nor genotoxic; Percent contribution of enzyme to metabolism [10]: > 90%; Effect of a low-fat meal on absorption [11]: no apparent effect; Excreted unchanged in urine ([11]; renal elimination): < 1.2%; Mean half-life ([11]; single oral doses, healthy volunteers): 20 h; Accumulation of systemic exposure after repeat dosing ([12]; 20 to 120 mg once daily, patients with NSCLC): moderate accumulation; Recommended phase 2 dose ([12]; dose escalation, patients with NSCLC): 160 mg once daily; Dose proportionality of Cmax and AUC0-24 ([12]; dose range 5 to 180 mg once daily): increased in a dose‐proportional manner; Median tmax ([12]; once-daily administration, patients with NSCLC): 4 hours postdose; Percent contribution of enzyme to metabolism [13]: < 2%; TEAE: Back pain [14, 25]: 1 (8) n (%); TEAE: Chest discomfort [14, 25]: 0 n (%); TEAE: Diarrhea [14, 25]: 2 (17) n (%); TEAE: Dry skin [14, 25]: 0 n (%); TEAE: Dry throat [14, 25]: 0 n (%); TEAE: Headache [14, 25]: 1 (8) n (%); TEAE: Nausea [14, 25]: 0 n (%); TEAE: Oropharyngeal pain [14, 25]: 0 n (%); TEAE: Pruritus [14, 25]: 0 n (%); TEAE: Pruritus generalized [14, 25]: 0 n (%); TEAE: Rash [14, 25]: 0 n (%); Volunteers with TEAEs [14, 25]: 4 (33) n (%); Volunteers without TEAEs [14, 25]: 8 (67) n (%); TEAE: Back pain [14, 26]: 0 n (%); TEAE: Chest discomfort [14, 26]: 0 n (%); TEAE: Diarrhea [14, 26]: 0 n (%); TEAE: Dry skin [14, 26]: 1 (8) n (%); TEAE: Dry throat [14, 26]: 0 n (%); TEAE: Headache [14, 26]: 0 n (%); TEAE: Nausea [14, 26]: 0 n (%); TEAE: Oropharyngeal pain [14, 26]: 0 n (%); TEAE: Pruritus [14, 26]: 0 n (%); TEAE: Pruritus generalized [14, 26]: 0 n (%); TEAE: Rash [14, 26]: 0 n (%); Volunteers with TEAEs [14, 26]: 1 (8) n (%); Volunteers without TEAEs [14, 26]: 11 (92) n (%); TEAE: Back pain ([14]; Part 1 Overall): 1 (8) n (%); TEAE: Chest discomfort ([14]; Part 1 Overall): 0 n (%); TEAE: Diarrhea ([14]; Part 1 Overall): 2 (17) n (%); TEAE: Dry skin ([14]; Part 1 Overall): 1 (8) n (%); TEAE: Dry throat ([14]; Part 1 Overall): 0 n (%); TEAE: Headache ([14]; Part 1 Overall): 1 (8) n (%); TEAE: Nausea ([14]; Part 1 Overall): 0 n (%); TEAE: Oropharyngeal pain ([14]; Part 1 Overall): 0 n (%); TEAE: Pruritus ([14]; Part 1 Overall): 0 n (%); TEAE: Pruritus generalized ([14]; Part 1 Overall): 0 n (%); TEAE: Rash ([14]; Part 1 Overall): 0 n (%); Volunteers with TEAEs ([14]; Part 1 Overall): 5 (42) n (%); Volunteers without TEAEs ([14]; Part 1 Overall): 7 (58) n (%); Changes in laboratory parameters, vital signs, or ECGs ([14]; part 1): no apparent or consistent treatment‐related changes; Deaths, serious TEAEs, discontinuations ([14]; part 1): No deaths, serious TEAEs, or discontinuations; Tolerability ([14]; single oral dose 20 mg with itraconazole, healthy volunteers): generally well tolerated
